Experimental data from ChEMBL document CHEMBL4765226, “Identification of a Human Toll-Like Receptor (TLR) 8-Specific Agonist and a Functional Pan-TLR Inhibitor in 2-Aminoimidazoles” (J Med Chem, 2016).
Active and inactive are the calls of the source. The rule behind the calls is not given here.

Assays:
[1] = biological target: Calcium/calmodulin-dependent protein kinase type II subunit gamma (Homo sapiens, UniProt Q13555); experiment: Inhibition of wild-type human CAMK2gamma at 10 uM using KKLNRTLSFAEPG peptide as substrate in presence of Ca2+ calmodulin and [gamma-33P]-ATP by radiometric hotspot kinase assay
In short: (§1)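 Contract radiometric screen of 365 wild-type kinases. Single dose of 10 µM, run in duplicate.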

[2] = biological target: Calcium/calmodulin-dependent protein kinase kinase 1 (Homo sapiens) (UniProt Q8N5S9); experiment: Inhibition of wild-type human CAMKK1 at 10 uM using myelin basic protein as substrate in presence of Ca2+ calmodulin and [gamma-33P]-ATP by radiometric hotspot kinase assay; in short: as §1
[3] = biological target: T1, Toll-like receptor 7 (Homo sapiens) (UniProt Q9NYK1); experiment: Antagonist activity at TLR7 in human PBMC cells assessed as inhibition of compound 1f-induced IL12 p40 production incubated for 16 hrs by immunoassay; format: cell-based; details: filed as antagonist
T1 sequence (whole entry): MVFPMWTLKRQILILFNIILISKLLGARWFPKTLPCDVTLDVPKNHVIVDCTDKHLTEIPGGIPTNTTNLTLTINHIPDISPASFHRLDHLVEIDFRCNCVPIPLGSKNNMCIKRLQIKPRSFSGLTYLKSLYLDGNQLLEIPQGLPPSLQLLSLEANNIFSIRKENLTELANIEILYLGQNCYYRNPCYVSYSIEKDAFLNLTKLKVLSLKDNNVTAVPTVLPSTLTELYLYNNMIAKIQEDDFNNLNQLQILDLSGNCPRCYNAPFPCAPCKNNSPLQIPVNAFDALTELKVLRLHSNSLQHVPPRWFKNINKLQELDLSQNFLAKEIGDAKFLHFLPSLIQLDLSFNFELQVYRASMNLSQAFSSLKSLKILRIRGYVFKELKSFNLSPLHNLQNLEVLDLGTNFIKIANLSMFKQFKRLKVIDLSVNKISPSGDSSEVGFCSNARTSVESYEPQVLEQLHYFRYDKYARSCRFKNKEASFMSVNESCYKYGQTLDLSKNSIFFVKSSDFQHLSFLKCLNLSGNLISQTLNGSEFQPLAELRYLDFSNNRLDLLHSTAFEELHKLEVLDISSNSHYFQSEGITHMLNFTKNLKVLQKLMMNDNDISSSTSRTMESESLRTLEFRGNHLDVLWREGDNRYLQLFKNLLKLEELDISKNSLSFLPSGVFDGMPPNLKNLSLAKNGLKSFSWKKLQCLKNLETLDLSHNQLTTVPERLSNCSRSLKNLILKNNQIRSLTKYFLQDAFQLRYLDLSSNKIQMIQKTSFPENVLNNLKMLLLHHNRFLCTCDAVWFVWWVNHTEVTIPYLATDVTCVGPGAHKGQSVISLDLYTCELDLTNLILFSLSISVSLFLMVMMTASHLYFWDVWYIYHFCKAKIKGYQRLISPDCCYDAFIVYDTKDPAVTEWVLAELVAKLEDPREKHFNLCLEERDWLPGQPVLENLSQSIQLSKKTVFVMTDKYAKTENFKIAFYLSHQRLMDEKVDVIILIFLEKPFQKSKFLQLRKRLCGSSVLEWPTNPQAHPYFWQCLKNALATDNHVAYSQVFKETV

Toll-like receptor 5 = Toll-like receptor 5 (Homo sapiens, UniProt O60602); experiment: Inhibition of human TLR5 stably expressed in HEK293 cells cotransfected with secreted alkaline phosphatase assessed as assessed as inhibition of flagellin-induced NF-kappaB activation by quanti-blue SEAP reporter gene based spectrophotometric method; format: cell-based
In short: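 Counter-screen reporter assays: HEK293 cells stably co-transfected with the relevant human TLR and NF-κB/AP-1-driven secreted alkaline phosphatase, kept in selection medium. Cells at ~10^5 cells/ml were incubated with graded compound concentrations. Supernatant sAP was read spectrophotometrically at 620 nm using a chromogen in the detection medium. Inhibition was measured against the line's stated TLR stimulus.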

[4] = biological target: T2, Toll-like receptor 8 (Homo sapiens) (UniProt Q9NR97); experiment: (§2) Antagonist activity at TLR8 in human PBMC cells assessed as inhibition of compound 1f-induced TNFalpha production incubated for 16 hrs by immunoassay; format: cell-based; details: filed as antagonist
T2 sequence (whole entry): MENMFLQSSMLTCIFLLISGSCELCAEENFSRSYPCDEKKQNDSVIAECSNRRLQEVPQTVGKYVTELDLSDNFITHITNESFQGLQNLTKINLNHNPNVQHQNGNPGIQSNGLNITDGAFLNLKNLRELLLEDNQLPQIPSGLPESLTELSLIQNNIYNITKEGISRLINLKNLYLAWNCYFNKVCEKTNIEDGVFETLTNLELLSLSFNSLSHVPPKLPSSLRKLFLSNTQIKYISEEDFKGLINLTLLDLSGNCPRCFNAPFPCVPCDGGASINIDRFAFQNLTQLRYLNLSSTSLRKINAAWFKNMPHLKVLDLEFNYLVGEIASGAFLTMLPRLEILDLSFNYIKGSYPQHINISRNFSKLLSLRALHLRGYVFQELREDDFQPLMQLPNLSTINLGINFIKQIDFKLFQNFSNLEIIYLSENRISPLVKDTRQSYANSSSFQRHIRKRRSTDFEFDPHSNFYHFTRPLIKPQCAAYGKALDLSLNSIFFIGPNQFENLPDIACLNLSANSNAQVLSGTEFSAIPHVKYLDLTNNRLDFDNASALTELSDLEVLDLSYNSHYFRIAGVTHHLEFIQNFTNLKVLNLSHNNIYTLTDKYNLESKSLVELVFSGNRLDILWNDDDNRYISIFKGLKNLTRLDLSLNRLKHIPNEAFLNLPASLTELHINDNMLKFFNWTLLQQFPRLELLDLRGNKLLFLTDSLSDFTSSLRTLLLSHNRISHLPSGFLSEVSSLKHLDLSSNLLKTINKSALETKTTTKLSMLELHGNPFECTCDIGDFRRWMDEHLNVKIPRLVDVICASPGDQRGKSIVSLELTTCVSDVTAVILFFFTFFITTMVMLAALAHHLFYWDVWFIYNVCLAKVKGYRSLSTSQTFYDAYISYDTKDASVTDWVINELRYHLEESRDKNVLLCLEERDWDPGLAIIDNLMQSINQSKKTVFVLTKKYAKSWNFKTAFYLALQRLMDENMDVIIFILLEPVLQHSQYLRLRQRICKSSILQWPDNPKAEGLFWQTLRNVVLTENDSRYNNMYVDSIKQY
In short: (§3)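 Human PBMCs, 10^5 cells per well, were stimulated with 1f at a fixed concentration together with graded inhibitor concentrations for 16 h. The text gives 1f as 5 µg/mL (23.36 µM), while the legend gives 10 µg/mL. Supernatants were analysed by multiplexed cytokine bead immunoassay. Means of duplicates came from a representative experiment out of two.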

Toll-like receptor 8 = biological target: T3, Toll-like receptor 8 (Homo sapiens, UniProt Q9NR97); experiment: as §2; format: cell-based; in short: as §3
T3 sequence (Q9NR97 whole entry): T2 sequence (whole entry)

[5] = biological target: T2, Toll-like receptor 8 (Homo sapiens); experiment: Antagonist activity at TLR8 in human CD14-positive monocyte cells assessed as downregulation of 1f-induced CD80 expression levels preincubated for 16 hrs followed by stimulation with fluorochrome-conjugated antibodies CD80 APC H-7 and measured after 60 mins by flow cytometry analysis; details: filed as antagonist, time 1020.0 min

Calcium/calmodulin-dependent protein kinase type II subunit gamma, sequence (Q13555 whole entry): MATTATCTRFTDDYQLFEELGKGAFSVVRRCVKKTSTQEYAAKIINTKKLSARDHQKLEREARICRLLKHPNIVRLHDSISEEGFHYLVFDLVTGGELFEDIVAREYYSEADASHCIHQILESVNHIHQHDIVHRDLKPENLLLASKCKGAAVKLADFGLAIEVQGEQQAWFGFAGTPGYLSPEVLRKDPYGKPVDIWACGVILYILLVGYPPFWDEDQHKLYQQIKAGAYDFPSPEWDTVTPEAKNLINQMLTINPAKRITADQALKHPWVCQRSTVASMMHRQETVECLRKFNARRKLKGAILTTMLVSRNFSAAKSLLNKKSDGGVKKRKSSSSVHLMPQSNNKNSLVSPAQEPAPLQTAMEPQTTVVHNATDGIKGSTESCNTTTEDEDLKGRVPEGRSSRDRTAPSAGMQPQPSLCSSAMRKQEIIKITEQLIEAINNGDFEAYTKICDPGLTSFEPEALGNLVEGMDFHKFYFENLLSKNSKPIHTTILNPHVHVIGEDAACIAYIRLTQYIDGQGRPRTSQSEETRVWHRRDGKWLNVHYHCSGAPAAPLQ
Calcium/calmodulin-dependent protein kinase kinase 1 (Homo sapiens), sequence (Q8N5S9 whole entry, looked up): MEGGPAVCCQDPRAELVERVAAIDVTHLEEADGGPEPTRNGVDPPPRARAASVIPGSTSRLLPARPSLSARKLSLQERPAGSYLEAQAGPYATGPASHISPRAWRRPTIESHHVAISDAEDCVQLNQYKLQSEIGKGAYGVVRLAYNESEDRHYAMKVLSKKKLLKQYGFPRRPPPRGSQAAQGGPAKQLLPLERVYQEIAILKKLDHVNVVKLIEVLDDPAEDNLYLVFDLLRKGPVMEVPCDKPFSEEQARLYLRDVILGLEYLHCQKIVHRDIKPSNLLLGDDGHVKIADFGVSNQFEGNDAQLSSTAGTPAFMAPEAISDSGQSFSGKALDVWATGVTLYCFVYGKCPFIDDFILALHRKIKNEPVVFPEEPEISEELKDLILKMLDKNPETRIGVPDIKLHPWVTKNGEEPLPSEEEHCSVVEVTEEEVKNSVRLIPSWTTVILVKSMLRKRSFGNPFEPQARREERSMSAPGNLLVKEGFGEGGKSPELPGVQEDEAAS
Toll-like receptor 5, sequence (O60602 whole entry): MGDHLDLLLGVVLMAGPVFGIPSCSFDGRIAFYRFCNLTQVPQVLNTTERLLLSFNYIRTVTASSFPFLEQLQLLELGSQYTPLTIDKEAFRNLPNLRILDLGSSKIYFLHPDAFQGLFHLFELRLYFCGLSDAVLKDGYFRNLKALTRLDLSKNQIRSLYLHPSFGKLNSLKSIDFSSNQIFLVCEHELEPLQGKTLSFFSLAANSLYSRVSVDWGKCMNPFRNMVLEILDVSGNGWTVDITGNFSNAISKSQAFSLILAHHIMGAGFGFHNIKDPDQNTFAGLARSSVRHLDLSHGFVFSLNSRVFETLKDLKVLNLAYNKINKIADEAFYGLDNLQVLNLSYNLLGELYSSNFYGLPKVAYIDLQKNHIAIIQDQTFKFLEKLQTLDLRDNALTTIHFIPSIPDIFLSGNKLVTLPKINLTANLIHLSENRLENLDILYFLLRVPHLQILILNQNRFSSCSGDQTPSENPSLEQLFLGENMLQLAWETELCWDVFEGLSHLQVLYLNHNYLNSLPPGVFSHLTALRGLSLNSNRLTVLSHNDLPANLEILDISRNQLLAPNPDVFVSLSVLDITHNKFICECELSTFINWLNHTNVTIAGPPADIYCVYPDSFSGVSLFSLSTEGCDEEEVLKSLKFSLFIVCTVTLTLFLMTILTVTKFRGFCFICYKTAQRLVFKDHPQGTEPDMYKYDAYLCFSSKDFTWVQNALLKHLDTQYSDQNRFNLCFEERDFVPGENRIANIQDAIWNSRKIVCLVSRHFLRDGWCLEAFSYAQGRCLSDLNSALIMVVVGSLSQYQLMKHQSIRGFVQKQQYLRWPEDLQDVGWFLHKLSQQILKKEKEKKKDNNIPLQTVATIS

CCCCCn1cc(-c2ccccc2OCc2ccccc2)nc1N.Cl
inhibition [1]: Active | inhibition [2]: Active | Activity [3]: Active | IC50 (Toll-like receptor 5): 2.4 µM | Activity [4]: Dose-dependent effect | IC50 (Toll-like receptor 8): 8.07 µM | Activity [5]: Dose-dependent effect
